From ChEMBL document CHEMBL6092224, “The Discovery and Preclinical Profile of ALG-000184, a Prodrug of the Potent Hepatitis B Virus Capsid Assembly Modulator ALG-001075” (J Med Chem, 2024)
The source made the active and inactive calls. The rule behind the calls is not given here.

How the values were obtained:
Hepatitis B virus [1] = experiment: Antiviral activity against AAV-Hepatitis B virus infected in C57BL/6 mouse assessed as reduction in baseline HBV DNA production at 50 mg/kg, po bid for 56 days followed by induction of compound washout period measured after 7 days; assay type: functional, organism-based; details: time 63.0 day
[2] = Toxicity in C57BL/6 mouse infected with AAV-Hepatitis B virus assessed as change in ALT level at 50 mg/kg, po bid for 56 days followed by induction of compound washout period for 14 days; assay type: organism-based; details: in vivo, 1680 h, time 70 day
Mus musculus [3] = experiment: Effect on HBeAg level in C57BL/6 mouse infected with AAV-Hepatitis B virus at 50 mg/kg, po bid for 56 days followed by induction of compound washout period for 14 days; assay type: functional, organism-based; details: time 70.0 day
Hepatitis B virus [4] = experiment: Antiviral activity against AAV-Hepatitis B virus infected in C57BL/6 mouse assessed as reduction in baseline HBV DNA production at 50 mg/kg, po qd measured after 7 days; assay type: functional; details: time 7 day
Mus musculus [5] = experiment: Effect on HBsAg level in C57BL/6 mouse infected with AAV-Hepatitis B virus at 50 mg/kg, po bid for 56 days followed by induction of compound washout period for 14 days; assay type: functional, organism-based; details: time 70.0 day
[6] = Toxicity in C57BL/6 mouse infected with AAV-Hepatitis B virus assessed as change in body weight at 50 mg/kg, po bid for 56 days followed by induction of compound washout period for 14 days; assay type: organism-based; details: in vivo, 1680 h, time 70 day
Hepatitis B virus [7] = experiment: Antiviral activity against HBV infected in human HepG2.117 cells by qPCR analysis; assay type: functional, organism-based
Summary of the method: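 HepG2.117 cells (integrated genotype D HBV genome, Tet-off promoter; kept in 1 μg/mL doxycycline) were seeded at 20,000 cells/well and given serial compound dilutions (2% DMSO) for 3 days at 37 °C. Lysates were taken in 0.33% NP40. Intracellular HBV DNA was quantified by qPCR and EC50/EC90 derived. For serum shift, 40% human serum was present during incubation. Mean ± SEM, n=3 (serum) or 13.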

[8] = Metabolic stability in human liver microsomes assessed as half life at 1 uM incubated upto 60 mins in presence of NADPH; assay type: ADME, Microsome
Summary of the method: (§1)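 Compound at 1 μM incubated at 37 °C with liver microsomes of each species for 0, 15, 30 and 60 min, with and without NADPH; half-life determined.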

[9] = Clearance in mouse; assay type: ADME, organism-based; details: in vivo
[10] = Metabolic stability in mouse liver microsomes assessed as half life at 1 uM incubated upto 60 mins in presence of NADPH; assay type: ADME, Microsome; summary of the method: as §1
hERG (KCNH2) = hERG (KCNH2) (Homo sapiens, UniProt Q12809); experiment: Inhibition of hERG expressed in mammalian cells at 10 uM by automated patch-clamp technique relative to control; assay type: toxicity, cell-based; details: mammalian cells expressing hERG
Chain of hERG (KCNH2) (Q12809 whole entry): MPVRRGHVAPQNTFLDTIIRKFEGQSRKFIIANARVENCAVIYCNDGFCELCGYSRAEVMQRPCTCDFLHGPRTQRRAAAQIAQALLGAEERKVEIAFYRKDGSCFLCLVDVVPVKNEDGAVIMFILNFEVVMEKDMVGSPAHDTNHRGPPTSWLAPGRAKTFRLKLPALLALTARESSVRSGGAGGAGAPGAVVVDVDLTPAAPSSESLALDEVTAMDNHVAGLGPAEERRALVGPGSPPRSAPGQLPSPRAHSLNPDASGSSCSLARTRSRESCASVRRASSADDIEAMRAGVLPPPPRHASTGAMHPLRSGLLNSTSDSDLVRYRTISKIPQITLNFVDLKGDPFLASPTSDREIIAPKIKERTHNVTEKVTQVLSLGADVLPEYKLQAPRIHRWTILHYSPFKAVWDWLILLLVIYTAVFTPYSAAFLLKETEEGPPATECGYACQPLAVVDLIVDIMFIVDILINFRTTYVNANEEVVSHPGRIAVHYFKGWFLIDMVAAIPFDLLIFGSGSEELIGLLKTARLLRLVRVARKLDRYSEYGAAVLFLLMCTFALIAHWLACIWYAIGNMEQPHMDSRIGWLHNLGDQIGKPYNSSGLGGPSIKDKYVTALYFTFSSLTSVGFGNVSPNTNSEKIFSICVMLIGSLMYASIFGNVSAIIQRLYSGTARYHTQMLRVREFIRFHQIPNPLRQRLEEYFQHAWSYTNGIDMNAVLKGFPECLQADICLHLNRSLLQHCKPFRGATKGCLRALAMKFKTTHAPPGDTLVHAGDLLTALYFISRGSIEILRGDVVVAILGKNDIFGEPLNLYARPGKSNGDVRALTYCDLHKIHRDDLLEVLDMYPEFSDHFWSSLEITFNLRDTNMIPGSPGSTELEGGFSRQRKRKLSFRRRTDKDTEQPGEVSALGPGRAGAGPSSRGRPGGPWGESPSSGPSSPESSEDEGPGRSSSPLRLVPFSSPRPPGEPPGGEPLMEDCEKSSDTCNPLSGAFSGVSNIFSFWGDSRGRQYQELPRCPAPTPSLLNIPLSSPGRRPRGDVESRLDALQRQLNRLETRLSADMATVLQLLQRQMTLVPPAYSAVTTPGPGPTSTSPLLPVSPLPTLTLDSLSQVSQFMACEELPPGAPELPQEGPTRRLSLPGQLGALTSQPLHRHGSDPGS
Summary of the method: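 Currents of hERG, Nav1.5 or Cav1.2 channels expressed in mammalian cells recorded by automated patch clamp (QPatch 48) at room temperature.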

Compound | EC50 (Hepatitis B virus [7]) [nM] | other results
C[C@@H](NS(=O)(=O)c1cn(C)c(C(=O)Nc2ccnc(Cl)c2)c1F)C(F)(F)F | – | Activity (Hepatitis B virus [1]): inactive; Activity [2]: Non-toxic; Activity (Mus musculus [3]): inactive; Activity (Hepatitis B virus [4]): -2.5 log10IU/ml; Activity (Mus musculus [5]): inactive; Activity [6]: Non-toxic
C#CC1(NC(=O)C(=O)c2c(C)c(C(=O)Nc3ccc(F)c(C#N)c3)n(C)c2C)CCCC1 | 1.99 | –
C#CC1(NC(=O)C(=O)c2c(C)c(C(=O)Nc3ccc(F)c(C#N)c3)n(C)c2C)CCC1 | 0.73 | –
C#CC1(NC(=O)C(=O)c2c(C)c(C(=O)Nc3ccc(F)c(C#N)c3)n(C)c2C)CCOCC1 | 2.11 | –
C#CC1(NC(=O)C(=O)c2c(C)c(C(=O)Nc3ccc(F)c(C#N)c3)n(C)c2C)CCS(=O)(=O)CC1 | 3.51 | –
C#CC1(NC(=O)C(=O)c2c(C)c(C(=O)Nc3ccc(F)c(C#N)c3)n(C)c2C)CC(F)(F)C1 | 0.32 | –
C#CCNC(=O)C(=O)c1c(C)c(C(=O)Nc2ccc(F)c(F)c2)n(C)c1C | 2.6 | half-life at 1 µM [8]: > 60 min; clearance [9]: 78.2 mL/min/kg; half-life at 1 µM [10]: 40.4 min; inhibition at 10 µM (hERG (KCNH2)): 31.2%
C#CCNC(=O)C(=O)c1c(C)c(C(=O)Nc2ccc(F)c(C#N)c2)n(C)c1C | 2.88 | clearance [9]: 13.2 mL/min/kg
C#CC1(NC(=O)C(=O)c2c(C)c(C(=O)Nc3ccc(F)c(C#N)c3)n(C)c2C)CC1 | 0.45 | –
C#C[C@H](C)NC(=O)C(=O)c1c(C)c(C(=O)Nc2ccc(F)c(C#N)c2)n(C)c1C | 0.98 | –
C#CCNC(=O)C(=O)c1c(C)c(C(=O)Nc2ccc(F)c(C)c2)n(C)c1C | 1.98 | clearance [9]: 54.3 mL/min/kg
C#C[C@@H](C)NC(=O)C(=O)c1c(C)c(C(=O)Nc2ccc(F)c(C#N)c2)n(C)c1C | 1.32 | –
C#CC(C)(C)NC(=O)C(=O)c1c(C)c(C(=O)Nc2ccc(F)c(C#N)c2)n(C)c1C | 1.49 | –
C#CCNC(=O)C(=O)c1c(C)c(C(=O)Nc2ccc(F)c(C(F)(F)F)c2)n(C)c1C | 2.65 | –
